Screening data (PubChem BioAssay)
Runt-CBFb FRET: blocks binding of human RUNX1 Runt domain to CBFb. Q01196+Q13951. Cerulean-Runt/Venus-CBFb FRET ratio 530/480, 1 h. 220,000 tested, 0.46% active. inhibition, % at 20 µM. AID 1496;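 active = inhibition over about 50% at 20 µM in the single-dose screen, limit read from the data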
Target sequence (Q01196 whole entry, looked up, the tested form may be a part): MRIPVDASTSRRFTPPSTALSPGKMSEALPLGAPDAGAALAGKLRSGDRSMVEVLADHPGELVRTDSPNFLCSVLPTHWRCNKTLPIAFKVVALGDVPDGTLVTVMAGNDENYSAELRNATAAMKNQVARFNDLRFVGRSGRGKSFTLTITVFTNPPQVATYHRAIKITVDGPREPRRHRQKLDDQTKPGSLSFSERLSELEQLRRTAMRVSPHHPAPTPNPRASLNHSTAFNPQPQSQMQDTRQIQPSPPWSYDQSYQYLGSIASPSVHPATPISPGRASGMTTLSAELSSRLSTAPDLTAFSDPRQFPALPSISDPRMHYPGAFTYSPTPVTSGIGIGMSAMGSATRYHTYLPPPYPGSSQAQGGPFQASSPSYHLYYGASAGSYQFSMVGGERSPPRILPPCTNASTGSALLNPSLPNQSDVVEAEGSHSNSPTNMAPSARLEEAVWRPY
Target sequence (Q13951 whole entry, looked up, the tested form may be a part): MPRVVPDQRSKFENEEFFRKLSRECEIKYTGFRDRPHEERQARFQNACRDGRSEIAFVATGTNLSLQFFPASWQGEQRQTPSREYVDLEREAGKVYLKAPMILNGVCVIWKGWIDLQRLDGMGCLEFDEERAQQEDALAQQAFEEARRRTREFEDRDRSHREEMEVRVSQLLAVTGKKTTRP
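Measured by: fluorescence energy transfer, 422 nm excitation, 530/480 nm emission; Assay system: Cerulean-Runt domain; Medium: Tris pH 7.5 buffer with BSA; Measure: loss of energy transfer signal; Controls: 5 µM unlabeled CBFb as full-inhibition high control; Incubation: protein complex preformed 1 h, compound exposure 1 h, room temperature, dark.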
Hck-Nef inh: inhibitors of human Hck kinase activated by Nef | 220,000 tested, 0.68% active | P08631 | inhibition, % at 20 µM | Recombinant Hck-YEEI plus Nef, Z-Lyte FRET kinase assay;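 active = Hck-Nef kinase inhibition above about 50%, limit read from the data; inactive = inhibition below that limit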
Runt-SMMHC FRET: blocks binding of human RUNX1 Runt domain to CBFb-SMMHC | Cerulean-Runt/Venus-CBFb-SMMHC FRET ratio 530/480, 1 h | inhibition, % at 20 µM | 220,000 tested, 0.74% active | AID 1434;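 active = mean inhibition across duplicate retests at 20 µM reaching about 50%, limit read from the data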;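 also: inhibitors lower the FRET ratio by blocking Runt binding to CBFb-SMMHC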
RanGTP-Imp inh: inhibitors of RanGTP-importin-beta interaction, primary screen, biochemical, FRET, CFP-Ran, YFP-importin-beta, homogeneous; cell-free CFP-Ran/YFP-importin-beta FRET ratio; inhibition, % (no concentration beside the values); 300,000 tested, 1.1% active;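 active = more than half of the replicate wells show a fall in the fluorescence ratio signal beyond about 16%, limit read from the data, passing the limit was not always enough; inconclusive = exactly half of the replicate wells pass the set limit; inactive = fewer than half of replicates pass the limit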
Tb hexokinase: T. brucei hexokinase 1 inhibition; recombinant TbHK1, G6PDH-coupled NADH A340; inhibition, % at 10 µM; 220,000 tested, 0.11% active;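 active = inhibition of 50% or more in the single-dose primary screen; inactive = inhibition below 50%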
Each line names hits and unclear results; the compound was inactive in the other large screens. The list is not random: actives were taken first. Their share in the collection is about 1.9%.

CCOC(=O)c1[nH]c(C=O)c(C(=O)OCC)c1C	none (no result: Runt-CBFb FRET, Runt-SMMHC FRET)
Nc1nc(-c2cc(O)ccc2[N+](=O)[O-])cc(-c2ccccc2)c1[N+](=O)[O-]	RanGTP-Imp inh 34 (no result: Runt-CBFb FRET, Hck-Nef inh, Runt-SMMHC FRET, Tb hexokinase)
O=C(O)CCN1C(=O)C2C3CC(C2C1=O)C1C(c2ccccc2)c2sc(=O)[nH]c2SC31 (centres undefined)	RanGTP-Imp inh 21
CCCCOc1ccc(-c2nnn(C(C)C(=O)OCC)n2)cc1 (centres undefined)	RanGTP-Imp inh 91
CCN1C(=O)/C(=C/C=C2/CCCN2C)OC1=S	Runt-SMMHC FRET 125
COCCNS(=O)(=O)c1ccc2c3c(cccc13)C(=O)N2C	RanGTP-Imp inh 23
N#Cc1cc2cc3c(cc2nc1NCCNC(=S)NCCCN1CCOCC1)OCO3	Runt-CBFb FRET 103, Hck-Nef inh 74, Runt-SMMHC FRET 100
CC(C)=CCCC(C)CN1CCC(N2CCC(C(=O)NC(C)C)CC2)CC1 (centres undefined)	none
CCc1ccc(C)[n+](CC(=O)c2cccs2)c1	none (no result: Runt-CBFb FRET, Hck-Nef inh, Runt-SMMHC FRET, Tb hexokinase)
O=S(=O)(Cc1ccccc1)N1CCN(c2ccccc2)CC1	RanGTP-Imp inh 58.8 (no result: Runt-CBFb FRET)
O=C(O)/C=C/c1ccc([N+](=O)[O-])o1	none
CCN(CC)c1ccc2c(C)c(CN3CCOCC3)c(=O)oc2c1	Hck-Nef inh 102.0
CCOc1cc(C2C3=C(CCCC3=O)N(CCC(=O)O)C3=C2C(=O)CCC3)ccc1OS(=O)(=O)c1ccc(C)cc1	RanGTP-Imp inh 104 (no result: Runt-SMMHC FRET)
COc1ccc(-c2csc(NC(=O)CSc3nc(C)cs3)n2)cc1	none (no result: Runt-CBFb FRET, Runt-SMMHC FRET)
CC1=[N+](C)c2c(ccc3cccnc23)C1(C)C	none (no result: RanGTP-Imp inh)
CCN1CCN(C(=O)c2cc3c(=O)n4ccccc4nc3n2Cc2ccccc2)CC1	none (no result: Hck-Nef inh, RanGTP-Imp inh, Tb hexokinase)
CCOc1cc(C2C3=C(CCCC3=O)N(C)C3=C2C(=O)CCC3)cc(Cl)c1O	none
C[C@]12C=CC(=O)C=C1CC[C@@H]1C2=CC[C@]2(C)[C@@H](C(=O)CN3CCN(c4cc(N5CCCC5)nc(N5CCCC5)n4)CC3)CC[C@@H]12	RanGTP-Imp inh 65 (no result: Runt-CBFb FRET, Hck-Nef inh, Runt-SMMHC FRET, Tb hexokinase)
CCCOc1ccccc1C1C(C(=O)OC)=CN(C(C)C)C=C1C(=O)OC	Runt-CBFb FRET 85.5, Hck-Nef inh 68.3, Runt-SMMHC FRET 58.5, RanGTP-Imp inh 115.3
CCOC(=O)CCCSc1nc2sc3c(c2c(=O)[nH]1)CCC3	RanGTP-Imp inh inconclusive
Cc1c2c(n3c(nc4ccccc43)c1C#N)N(c1ccccc1)CC2	Runt-SMMHC FRET 79 (no result: RanGTP-Imp inh)
Cc1cc(C)c(C#N)c(Sc2ccc(N)cc2)n1	none
CCOC(=O)C1=C(C)OC(N)=C(C#N)C1c1cccs1 (centres undefined)	none
COc1ccc(C2=NN(C(=O)CSc3nc4ncc(Cl)cc4[nH]3)C(c3ccco3)C2)cc1 (centres undefined)	none
CCOC(=O)N/N=C/c1ccc(N(CC)CC)cc1O	none
Cc1cc(C)c2c(N)c(C(=O)C(C)(C)C)sc2n1	Runt-CBFb FRET 93, Runt-SMMHC FRET 92
CCOC(=O)C1=C(CSc2nc(CC)c(C)cc2C#N)OC(N)=C(C#N)C1c1ccccc1 (centres undefined)	RanGTP-Imp inh 22
CCc1ccc(NC(=O)CN(c2ccc(OC)cc2)S(=O)(=O)c2c(C)[nH]c(=O)[nH]c2=O)cc1	none (no result: Runt-CBFb FRET, Hck-Nef inh, Runt-SMMHC FRET, Tb hexokinase)
Cc1cccc2nc(CSc3nc4ccccc4[nH]3)cn12	Runt-CBFb FRET 71
Cc1ccc(S(=O)(=O)c2cc3c(=O)n4cccc(C)c4nc3n(CC3CCCO3)c2=N)cc1C (centres undefined)	Runt-CBFb FRET 65.8, Runt-SMMHC FRET 88.1, RanGTP-Imp inh 136.6
Cc1cc2oc(=O)c3c(c2cc1OC(=O)c1ccco1)CCCC3	none
COc1ccc(NC(=O)/C(C#N)=C/c2cccnc2)c(OC)c1	none (no result: Runt-CBFb FRET, Hck-Nef inh, Runt-SMMHC FRET, Tb hexokinase)
CCCCNC(=O)Oc1c(Br)cc2sc(=O)oc2c1Br	Hck-Nef inh 56 (no result: RanGTP-Imp inh)
O=C(NC(=S)Nc1ccc(Cc2ccncc2)cc1)c1ccccc1F	none
CN1CC=C2C(C#N)=C(N)C(C#N)(C#N)C(CCc3ccccc3)C2C1 (centres undefined)	Runt-CBFb FRET 103.2, Runt-SMMHC FRET 78.7
O=c1[nH]c2c(s1)C(c1ccccc1)C1C3CCC(C3)C1S2 (centres undefined)	RanGTP-Imp inh 26
N#Cc1cc(NC(=O)c2ccc(F)cc2)c(=O)n2c1[nH]c1ccccc12	RanGTP-Imp inh 26
COC(=O)C1=CN(C)C=C(C(=O)OC)C1c1ccccc1Cl	Hck-Nef inh 70.4, Runt-SMMHC FRET 82.8, RanGTP-Imp inh 86.7
Cn1c(=O)c([N+](=O)[O-])c(-n2cnc3ccccc32)c2ccccc21	none
COc1cc2c(cc1OC)CN(CC(=O)Nc1cccc(C)c1)CC2	RanGTP-Imp inh 31.6
COc1ccc(-c2cc(=O)n(-c3nc4ccccc4[nH]3)[nH]2)cc1	RanGTP-Imp inh 56
COc1ccc(/C=C(/C(=O)c2cccs2)N2C=CC=CC2=C(C#N)C#N)cc1	RanGTP-Imp inh 22
O=C1CC(NS(=O)(=O)c2ccc(F)cc2)CN1c1ccc2c(c1)OCCO2 (centres undefined)	none (no result: Runt-CBFb FRET, Hck-Nef inh, Runt-SMMHC FRET, Tb hexokinase)
CCn1c(O)c(C=Nc2ccccc2)sc1=O	none
COc1cc(/C=N/Nc2snc(SC)c2C#N)ccc1O	none
CN(CC(=O)NCCc1ccccc1)Cc1ccco1	none (no result: Runt-CBFb FRET, Hck-Nef inh, Runt-SMMHC FRET, Tb hexokinase)
CN1/C(=C\C(=O)c2ccco2)C(C)(C)c2ccccc21	Runt-SMMHC FRET 79
CC(=O)N(/N=C1\Sc2ccccc2C1=O)c1cccc(C)c1	RanGTP-Imp inh 23.3
CCN1CCc2c(sc(N)c2C(N)=O)C1	Runt-CBFb FRET 90.2, RanGTP-Imp inh 101.2
NC(=O)c1c(N)sc2c1CCCC2	none
O=S(=O)(Nc1ccc(-c2ccc3nncn3n2)cc1)c1cccc(F)c1	none (no result: Runt-CBFb FRET, Hck-Nef inh, Runt-SMMHC FRET, Tb hexokinase)
Cc1cc(NCCCn2ccnc2)n2c(nc3ccccc32)c1C#N	Hck-Nef inh 64, RanGTP-Imp inh 19
COC(=O)Cc1c(C)c2ccc(OCC(=O)N3CCOCC3)cc2oc1=O	none
CC1=Nc2ccccc2/C1=C/c1nc(-c2ccc(C)s2)oc1O	RanGTP-Imp inh 37
CCOC(=O)C(=CNc1ccc(OC)cc1[N+](=O)[O-])C(=O)OCC	none
CCOC(=O)CSc1nc2cc(C(=O)OC)ccc2c(=O)n1CCN1CCOCC1	none
O=C(CN1CCc2ccccc2C1)Nc1ccc(F)cc1F	none
O=c1c2ccc(Cl)cc2[nH]c(=S)n1Cc1cccnc1	none
CC(C)(C)c1cnnn1-c1ccc(/C=N/Nc2ccc([N+](=O)[O-])cc2)cc1	RanGTP-Imp inh 34
Cc1csc(SCC(=O)O)n1	Runt-CBFb FRET 114
CC(C)CN(C(=O)CN1CCc2ccccc21)c1c(N)n(CC(C)C)c(=O)[nH]c1=O	Runt-SMMHC FRET 72
CCSc1sccc1C1C(C#N)=C(N)N(c2cccnc2)C2=C1C(=O)CCC2 (centres undefined)	Runt-SMMHC FRET 66.2, RanGTP-Imp inh inconclusive
